Among the data in ChEMBL document CHEMBL1141348, “Cytotoxic cardenolide glycosides of Roupellina (Strophanthus) boivinii from the Madagascar rainforest” (J Nat Prod, 2007) are IC50 values, retold here.

Usually pIC50 stands for the negative decadic logarithm of the IC50, by convention in mol/L.

pIC50: −log10 of the molar value.

The subject of this assay is A2780. Put plainly: Antiproliferative activity against human A2780 cells. The assay is classed as functional, cell-based. An outline of the steps:
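Growth inhibition of the drug-sensitive human ovarian cancer line A2780, measured at Virginia Polytechnic Institute and State University. IC50 is the concentration that inhibited 50% of cell growth. Actinomycin D was the positive control.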
Regarding `C[C@H]1O[C@@H](O[C@H]2CC[C@@]3(C=O)[C@@H](CC[C@@H]4[C@@H]3CC[C@]3(C)[C@@H](C5=CC(=O)OC5)CC[C@]43O)C2)C[C@H](O)[C@H]1O[C@@H]1O[C@H](CO)[C@@H](O)[C@H](O)[C@H]1O` [BOIVINIDE D], the pIC50 was 6.54.
Then `CO[C@H]1C[C@H](O[C@H]2CC[C@@]3(C=O)[C@@H](CC[C@@H]4[C@@H]3CC[C@]3(C)[C@H](C5=CC(=O)OC5)CC[C@]43O)C2)O[C@H](C)[C@@H]1O[C@@H]1O[C@H](CO)[C@@H](O)[C@H](O)[C@H]1O` [BOIVINIDE C], with 5.54.
The result for `CO[C@H]1[C@@H](O[C@@H]2O[C@H](CO)[C@@H](O)[C@H](O)[C@H]2O)[C@@H](C)O[C@@H](O[C@H]2CC[C@@]3(C=O)[C@@H](CC[C@@H]4[C@@H]3CC[C@]3(C)[C@@H](C5=CC(=O)OC5)CC[C@]43O)C2)[C@@H]1OC(C)=O` [BOIVINIDE F] reads 6.27; that for `CO[C@H]1[C@@H](O)[C@H](O[C@H]2CC[C@@]3(C)[C@@H](CC[C@@H]4[C@@H]3CC[C@]3(C)[C@@H](C5=CC(=O)OC5)CC[C@]43O)C2)O[C@@H](C)[C@@H]1O[C@@H]1O[C@H](CO)[C@@H](O)[C@H](O)[C@H]1O`, 6.82.
Then `C[C@H]1O[C@@H](O[C@H]2CC[C@@]3(C=O)[C@@H](CC[C@@H]4[C@@H]3CC[C@]3(C)[C@@H](C5=CC(=O)OC5)CC[C@]43O)C2)C[C@H](O)[C@H]1O`, with 6.82; and `CO[C@H]1C[C@H](O[C@H]2CC[C@@]3(C=O)[C@@H](CC[C@@H]4[C@@H]3CC[C@]3(C)[C@@H](C5=CC(=O)OC5)CC[C@]43O)C2)O[C@H](C)[C@@H]1O[C@@H]1O[C@H](CO)[C@@H](O)[C@H](O)[C@H]1O` [BOIVINIDE B], with 6.18.
Compound `CO[C@H]1C[C@H](O[C@H]2CC[C@@]3(C=O)[C@@H](CC[C@@H]4[C@@H]3CC[C@]3(C)[C@H](C5=CC(=O)OC5)CC[C@]43O)C2)O[C@H](C)[C@@H]1O` had a pIC50 of 5.43. Compared with the last compound, the pIC50 is 0.75 log units lower.
The result for `CO[C@@H]1[C@@H](O)[C@H](O[C@H]2CC[C@@]3(C=O)[C@@H](CC[C@@H]4[C@@H]3CC[C@]3(C)[C@@H](C5=CC(=O)OC5)CC[C@]43O)C2)O[C@H](C)[C@@H]1O[C@@H]1O[C@H](CO)[C@@H](O)[C@H](O)[C@H]1O` [BOIVINIDE A] reads 6.77.
`C[C@H]1[C@@H](O[C@H]2CC[C@@]3(C)[C@@H](CC[C@@H]4[C@@H]3CC[C@]3(C)[C@@H](C5=CC(=O)OC5)CC[C@]43O)C2)O[C@@H](C)[C@@H](O)[C@H]1O` had a pIC50 of 6.82. This pIC50 and that of the compound before are within 0.2 log units of each other.
